# Screening results deposited in PubChem BioAssay by several laboratories.
# NPY-Y2 antag – NPY-Y2 (human) receptor antagonism; hit rate 0.99% among 140,000; P49146; NPY-Y2 expressing cells, antagonist mode; AID 793; inhibition, % at 2.7 µM;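 further: 0% = vehicle with agonist challenge and 100% = reference antagonist with challenge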
# EP2 mod – modulates human prostaglandin E2 receptor EP2 signaling; EP2-expressing cells, cAMP HTRF FRET, PGE2 co-stimulation; hit rate 0.83% among 260,000; P43116; induction, % at 25 µM;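 active means compounds whose cAMP rise, as percent of the full-agonist control response, exceeds 60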;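 further: rat C6 glioma line stably carrying human EP2 under a CMV promoter; the protocol text gives 20 µM as final concentration; 100% = response of wells given 1 µM PGE2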
# Target sequence (P43116 whole entry, looked up): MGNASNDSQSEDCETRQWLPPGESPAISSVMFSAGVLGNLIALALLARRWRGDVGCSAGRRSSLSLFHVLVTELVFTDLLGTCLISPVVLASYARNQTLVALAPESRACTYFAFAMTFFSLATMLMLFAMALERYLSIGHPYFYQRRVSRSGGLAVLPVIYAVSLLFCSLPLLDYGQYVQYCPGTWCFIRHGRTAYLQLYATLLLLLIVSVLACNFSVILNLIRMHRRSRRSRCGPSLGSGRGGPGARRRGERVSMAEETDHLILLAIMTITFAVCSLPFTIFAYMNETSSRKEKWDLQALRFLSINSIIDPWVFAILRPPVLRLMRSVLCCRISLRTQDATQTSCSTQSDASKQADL
# NPY-Y1 PAM-ag – human NPY-Y1 potentiation or agonism, primary screen; hit rate 0.37% among 220,000; AID 1304; NPY-Y1 expressing cells, potentiator/agonist activation; activation, % at 3.6 µM; in the data active means activation above about 33%, passing the limit was not always enough;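 further: cells stimulated with NPY at EC10 then isoproterenol at EC100; 0% = low agonist plus stimulus and 100% = saturating agonist plus stimulus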
# NPY Y1 blocker – blocks the human neuropeptide Y Y1 receptor | P25929 | HEK293-CNG Y1 cells, membrane potential fluorescence; NPY at EC95, then isoproterenol | inhibition, % at 3.6 µM | hit rate 1% among 200,000;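 active means inhibition above the campaign mean inhibition of all tested compounds plus 3 SD, cut at about 20% in these data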;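 further: 0% = DMSO wells given NPY plus isoproterenol and 100% = isoproterenol alone without NPY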
#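 Assay system: HEK293 Y1/CNG channel cell line; Doses: single compound dose of 3.6 µM, 0.4% DMSO; Timing: dye 3 h, compound 60 min room temperature, stimulation 45 min; Technique: Membrane-potential fluorescent dye readout; Measure: % inhibition of NPY effect.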
# EP2 antag – blocks the human prostaglandin E2 receptor EP2 | hit rate 0.52% among 260,000 | C6 glioma cells expressing human EP2, cAMP TR-FRET; cells stimulated with saturating PGE2 | inhibition, % at 25 µM | AID 1422;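 active means percent inhibition above 40 after rounding to a whole number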;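 further: rat C6 glioma host cells with rolipram phosphodiesterase inhibitor present; the protocol text gives 20 µM as final concentration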
# NPY-Y2 PAM-ag – potentiates or activates human NPY-Y2 receptor. P49146. cells expressing NPY-Y2, potentiator/agonist read-out. activation, % at 3.6 µM. hit rate 0.45% among 220,000; in the data active means activation above about 27%;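 further: cells stimulated with NPY near EC25 plus isoproterenol at EC100; 0% = vehicle plus submaximal agonist and 100% = vehicle plus saturating agonist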
# NPY1 antag conf – human NPY-Y1 antagonism, confirmation; shares compounds with NPY Y1 blocker; HEK293-CNG NPY-Y1, membrane potential fluorescence, cAMP; NPY challenge against isoproterenol-raised cAMP; inhibition, % at 3.6 µM; hit rate 21% among 1,200; in the data active means inhibition above about 20%;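 further: 0% = vehicle with agonist plus stimulus and 100% = stimulus alone without agonist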
# NPY-Y2 antag ct – counter-screen for NPY-Y1 antagonists: human NPY-Y2 antagonism. inhibition, % at 3.6 µM. hit rate 28% among 1,200. shares compounds with NPY Y1 blocker. HEK293 NPY-Y2 CNG membrane potential fluorescence; cells given NPY, then isoproterenol;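 further: 0% = DMSO with agonist challenge and 100% = reference antagonist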
# * marks the source's active call; other numbers are inactive results; x = no result given. A selection: hits, their analogues and other compounds. The true share with any hit is near 2.8%. Unless noted, no stated cut-off is given here; in the data, active means inhibition above about 17%; inactive means the rest.
SMILES,NPY-Y2 antag,EP2 mod,NPY-Y1 PAM-ag,NPY Y1 blocker,EP2 antag,NPY-Y2 PAM-ag,NPY1 antag conf,NPY-Y2 antag ct
C=CCc1cc(/C=C/c2nc(O)c([N+](=O)[O-])c(=O)[nH]2)cc(OC)c1OC,x,15,x,x,9,x,x,x
Cc1ccc(CNC(=O)CCc2nc(-c3cccs3)no2)cc1,7,3,-20,21*,14,-28,9,8
Cc1cc2c(s1)c1cn[nH]c(=O)c1n2Cc1ccc(F)cc1,x,-20,x,x,x,x,x,x
Cc1[nH]c2ccccc2c1/C=N/NC(=O)c1cccc([N+](=O)[O-])c1,x,-104,2,5,22,-4,x,x
O=C(C[n+]1cc(-c2ccccc2)n2c1CCCCC2)c1ccc(Cl)cc1,16,3,-56,37*,5,-12,25*,22*
Cc1ccccc1N(CC(=O)Nc1ccccc1C(=O)NCc1ccco1)S(=O)(=O)c1ccccc1,2,1,7,6,1,9,x,x
CCCCCCP(=O)(O)c1ccccc1,5,21,-70,-2,3,-13,x,x
Nc1ccn([C@@H]2O[C@H](CO)[C@@H](O)[C@@H]2O)c(=O)n1,1,29,0,3,14,-4,x,x
O=C(c1ccc(Cl)cc1)C1CCCN(Cc2cccn2-c2ccccn2)C1 (centres undefined),x,-77,-38,59*,8,-1,32*,31*
CCCCN1Cc2cc(C(=O)c3cc(F)ccc3O)cnc2NC1=O,3,16,-33,22*,11,-3,0,2
O=C(CCCCn1c(=O)[nH]c2ccccc2c1=O)N1CCN(c2cccc(C(F)(F)F)c2)CC1,2,-28,-56,21*,10,4,3,3
CC(C)(C)c1ccc(Cn2c(=N)n(CC(O)c3ccco3)c3ccccc32)cc1 (centres undefined),x,-51,-8,47*,5,-20,22*,31*
O=c1c2sccc2[nH]c(=S)n1-c1ccccc1,x,-22,-14,x,5,7,x,x
CCc1ccccc1NC(=O)c1cnn2c(C)cc(C)nc12,x,18,x,x,11,x,x,x
O=C(O)CCC(=O)N1CCN(c2nc(-c3ccccc3Cl)c3cc(Br)ccc3n2)CC1,5,33,-30,8,18,-13,x,x
CCC(C)(C(=O)NC1CCCCC1)N(Cc1ccco1)C(=O)Cc1cccs1 (centres undefined),12,29,-36,72*,7,-43,38*,14
Cc1nn2c(NCCCO)c3c(nc2c1-c1cccs1)CCC3,x,-35,x,x,x,x,x,x
COc1ccc(-c2ocnc2C(=O)NC(C)c2ccccn2)cc1OC (centres undefined),x,-10,x,x,6,x,x,x
COc1cccc(C2=NOC(C(=O)NCc3cccs3)C2)c1 (centres undefined),7,8,-13,30*,6,-48,3,15
CC1CCN(CCCn2c(SCC(=O)Nc3ccccc3Cl)nc3ccccc3c2=O)CC1,x,-38,-39,31*,7,-15,25*,24*
CCCc1cc(=O)[nH]c(SCC(=O)Nc2nnc(CC)s2)n1,x,10,x,x,15,x,x,x
Cc1cccc(C(=O)O/N=C2\CCSc3ccc(C)cc32)c1,7,-14,-16,8,6,1,x,x
CCCNC(=O)CCSc1nc(-c2ccco2)cc(C(F)(F)F)n1,x,-42,x,x,5,x,x,x
CC(C)c1ccc(NC(=O)c2snc3c(=O)[nH]cnc23)cc1,x,1,x,x,9,x,x,x
O=C(CCC1CC(=O)Nc2ccccc21)NCc1ccccc1 (centres undefined),3,-20,-7,10,4,10,x,x
SMILES,NPY-Y2 antag,EP2 mod,NPY-Y1 PAM-ag,NPY Y1 blocker,EP2 antag,NPY-Y2 PAM-ag,NPY1 antag conf,NPY-Y2 antag ct
O=C(c1ccc2c(c1)OCO2)C1CCCN(C2CCN(CCc3ccccc3)CC2)C1 (centres undefined),x,-8,-29,22*,4,-30,18,23*
O=C(CCCOc1ccc(Cl)cc1Cl)N1CCN(c2ccccn2)CC1,11,-15,-28,24*,10,-14,8,11
CC(=O)Nc1ccc(S(=O)(=O)NCCSCc2cccc(Cl)c2)cc1,5,-59,11,-9,4,7,x,x
Cc1ccc(-n2cc(CNCCn3nc(C)cc3C)c(-c3ccc(F)cc3)n2)cc1,x,-3,-19,26*,9,-7,27*,14
Cc1cc(OCC(=O)N2CCc3ccccc3C2)c2c(-c3ccccc3)cc(=O)oc2c1,13,48,0,21*,21,-22,13,11
O=C(CN1CCCC1)Nc1ccccc1F,x,1,x,x,18,x,x,x
CCCNC(=O)C1CCN(S(=O)(=O)c2cccs2)CC1,x,22,21,0,2,10,x,x
CC1CCCCN1c1nc2c(c(=O)[nH]c(=O)n2C)n1CCCc1ccccc1 (centres undefined),x,43,x,x,4,x,x,x
Cc1ccccc1COC(=O)c1nn(-c2ccccc2)nc1N,x,-47,-32,19,3,-26,x,x
Cc1cccc2cc(CN(Cc3ccccc3)C(=S)NCCCN(C)C)c(=O)[nH]c12,x,-86,-62,28*,12,-28,8,14
Cn1c(-c2cc3ccccc3o2)n[nH]c1=S,x,-3,x,x,30,x,x,x
c1nc(N2CCCC2)c2c3c(sc2n1)CCC3,x,-25,x,x,8,x,x,x
CC(=O)N(Cc1cccs1)Cc1cc2cc(C)c(C)cc2nc1Cl,x,-4,-15,-2,8,-21,x,x
CCN1/C(=C/C=C/c2oc3ccc4ccccc4c3[n+]2CC)Oc2ccc3ccccc3c21,x,-22,-24,35*,5,-28,30*,30*
CC(C)Oc1cccc(C(=O)C2CCCN(Cc3cccn3-c3ccccn3)C2)c1 (centres undefined),x,-10,-58,49*,7,-22,44*,40*
Cc1cc(N=Nc2c(O)c3ccccc3[nH]c2=O)ccc1N=Nc1ccc(C(=O)N(C)C)cc1,x,2,9,x,4,14,x,x
Fc1cccc(Cc2noc(CN3CCN(C4CCc5ccccc5C4)CC3)n2)c1 (centres undefined),x,-53,-15,24*,2,-20,17,13
COc1ccccc1CC(=O)Nc1ccccc1C(=O)O,1,8,-5,5,4,4,x,x
CCOC(=O)c1c(C)n(-c2ccc(C)cc2)c2ccc(OCC(O)CNCCCO)cc12 (centres undefined),x,-29,-71,29*,13,-56,36*,41*
CC(C)(C)c1ncc(C(=O)N2CCc3onc(-c4ccccc4F)c3C2)cn1,x,-56,x,x,6,x,x,x
